Measured values from ChEMBL document CHEMBL4706701, “Synthesis and biological activity of selenopsammaplin A and its analogues as antitumor agents with DOT1L inhibitory activity” (Bioorg Med Chem, 2021).
Active and inactive are the calls of the source. The rule behind the calls is not given here.

Experiments:
[1] = system: SNU-638; assay: Cytotoxicity against human SNU-638 cells assessed as reduction in cell viability by SRB assay; type: functional, cell-based
How it was run: (§1)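 Cells seeded in 96-well plates and exposed to compounds for the stated times. Zero-day controls were incubated 30 min. Cells were fixed and stained with 0.4% SRB in 1% acetic acid, and bound dye was dissolved in 10 mM Tris (pH 10.0). A515 was read, and IC50 was calculated by non-linear regression.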

[2] = system: MDA-MB-231; assay: Antitumor activity against human MDA-MB-231 cells xenografted in BALB/c nu mouse assessed as reduction in tumor weight at 5 to 15 mg/kg, ip administered thrice per week for 38 days measured 1 week post last dose; type: functional, organism-based; settings: dose 5-15 mg/kg, time 45.0 day
How it was run: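 Female BALB/c-nu mice (5–6 wk) given 1 × 10⁷ luciferase-expressing MDA-MB-231 cells in 50:50 DMEM/Matrigel into the fourth fat pad; randomized after 10 days (six per group). Dosed ip in EtOH/Cremophor/saline (5:5:90) three times weekly for 38 days. Tumor L, W, H measured by caliper, volume = LWH/2; body weight weekly; tumors excised and weighed at termination.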

[3] = system: MDA-MB-231; assay: Down regulation of VIM expression in human MDA-MB-231 cells at 50 to 200 nM measured after 48 hrs by Western blot analysis; type: functional, cell-based; settings: dose 50-200 nM
How it was run: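 MDA-MB-231 cells exposed to compound for 48 h; lysates in 2× SDS sample buffer with orthovanadate and NaF, protein by BCA. 5–20 μg resolved on 8–15% SDS-PAGE, PVDF, BSA block, probed for E-cadherin, N-cadherin, ZEB1, vimentin; ECL detection, β-actin internal control, band densitometry. Mean ± SD (n = 3), three experiments.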

[4] = biological target: Histone-lysine N-methyltransferase, H3 lysine-79 specific (Homo sapiens) (UniProt Q8TEK3); assay: Inhibition of DOT1L in human MDA-MB-231 cells assessed as effect on histone H3 methylation at 50 to 200 nM by Western blot analysis; type: cell-based; settings: dose 50-200 nM
Histone-lysine N-methyltransferase, H3 lysine-79 specific (Homo sapiens), sequence (Q8TEK3 whole entry, looked up, the tested form may be a part): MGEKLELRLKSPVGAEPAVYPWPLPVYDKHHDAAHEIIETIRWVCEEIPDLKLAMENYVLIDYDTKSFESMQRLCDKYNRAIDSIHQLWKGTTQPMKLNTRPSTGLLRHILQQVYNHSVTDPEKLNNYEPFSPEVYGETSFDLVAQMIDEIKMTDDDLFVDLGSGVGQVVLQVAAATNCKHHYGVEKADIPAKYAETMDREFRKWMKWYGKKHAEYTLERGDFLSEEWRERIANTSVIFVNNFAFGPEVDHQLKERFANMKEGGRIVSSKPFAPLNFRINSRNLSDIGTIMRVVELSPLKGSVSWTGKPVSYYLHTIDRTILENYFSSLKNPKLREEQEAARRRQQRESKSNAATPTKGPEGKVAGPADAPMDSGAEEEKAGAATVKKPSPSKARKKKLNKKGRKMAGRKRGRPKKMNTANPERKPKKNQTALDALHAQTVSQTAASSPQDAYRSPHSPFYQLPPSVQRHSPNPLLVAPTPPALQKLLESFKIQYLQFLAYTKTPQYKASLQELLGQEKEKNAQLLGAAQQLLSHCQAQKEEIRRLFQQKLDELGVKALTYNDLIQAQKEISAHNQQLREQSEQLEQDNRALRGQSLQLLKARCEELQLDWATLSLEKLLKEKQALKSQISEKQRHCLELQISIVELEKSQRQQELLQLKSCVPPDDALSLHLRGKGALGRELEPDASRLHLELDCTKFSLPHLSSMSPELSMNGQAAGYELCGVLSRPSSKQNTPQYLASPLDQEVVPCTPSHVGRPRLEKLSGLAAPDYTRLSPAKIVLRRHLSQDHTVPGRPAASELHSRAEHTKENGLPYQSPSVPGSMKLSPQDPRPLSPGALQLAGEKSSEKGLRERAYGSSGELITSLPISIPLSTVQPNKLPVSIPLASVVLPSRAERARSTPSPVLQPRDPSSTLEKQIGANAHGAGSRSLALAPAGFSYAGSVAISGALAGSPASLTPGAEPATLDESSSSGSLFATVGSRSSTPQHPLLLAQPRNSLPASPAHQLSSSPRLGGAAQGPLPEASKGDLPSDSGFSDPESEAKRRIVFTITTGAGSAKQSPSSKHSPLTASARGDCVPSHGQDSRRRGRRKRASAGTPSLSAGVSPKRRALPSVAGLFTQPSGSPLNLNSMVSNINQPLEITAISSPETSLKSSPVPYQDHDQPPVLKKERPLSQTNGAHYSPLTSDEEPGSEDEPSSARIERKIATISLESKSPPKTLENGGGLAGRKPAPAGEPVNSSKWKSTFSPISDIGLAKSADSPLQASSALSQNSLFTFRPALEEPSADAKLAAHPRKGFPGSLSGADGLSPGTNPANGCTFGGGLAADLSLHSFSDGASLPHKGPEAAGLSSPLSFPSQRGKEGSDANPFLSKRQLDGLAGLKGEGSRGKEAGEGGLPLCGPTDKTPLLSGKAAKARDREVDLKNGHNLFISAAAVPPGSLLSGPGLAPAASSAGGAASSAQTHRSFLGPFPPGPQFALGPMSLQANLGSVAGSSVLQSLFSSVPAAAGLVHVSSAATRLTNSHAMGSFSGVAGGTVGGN
How it was run: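 MDA-MB-231 cell lysates in 2× SDS buffer, protein by BCA; 5–20 μg on 8–15% SDS-PAGE, transferred to PVDF, BSA-blocked and probed with antibodies to H3K4me2, H3K27me2, H3K36me2, H3K79me2 and total histone H3; ECL detection. Mean ± SD (n = 3), three separate experiments.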

[5] = Toxicity in human MDA-MB-231 cells xenografted BALB/c nu mouse assessed as change in body weight at 5 to 15 mg/kg, ip administered thrice per week for 38 days measured once per week during compound dosing; type: organism-based; settings: in vivo, 912 h, dose 5-15 mg/kg, time 38 day
How it was run: (§2)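 Female BALB/c-nu mice, 5–6 weeks old, received 1 × 10⁷ luciferase-expressing MDA-MB-231 cells in 50:50 DMEM/Matrigel into the fourth fat pad. At day 10, mice were randomized into groups of six. Dosing was i.p. three times weekly for 38 days, in vehicle EtOH/Cremophor/saline 5:5:90. Body weight was recorded weekly, and toxicity was judged by lethality and weight loss.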

[6] = Toxicity in human MDA-MB-231 cells xenografted BALB/c nu mouse at 5 to 15 mg/kg, ip administered thrice per week for 38 days; type: organism-based; settings: in vivo, 912 h, dose 5-15 mg/kg, time 38 day; how it was run: as §2
[7] = system: MDA-MB-231; assay: Antimetastatic activity against human MDA-MB-231 cells xenografted in ip dosed BALB/c nu mouse assessed as up regulation of E-cadherin expression in tumor tissue administered thrice per week for 38 days measured 1 week post last dose by Western blot analysis; type: functional, organism-based; settings: dose 5-15 mg/kg, time 45.0 day
How it was run: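 Frozen tumor portions from the orthotopic MDA-MB-231 nude mouse study homogenized in complete lysis buffer; protein by Bradford assay. Western blotting for H3K79me2, E-cadherin and vimentin, β-actin internal control, band intensities semi-quantified; three separate experiments.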

[8] = Selectivity ratio of IC50 for human MCF-10A cells to IC50 for human MDA-MB-231 cells; type: toxicity; settings: MCF-10A cells versus MDA-MB-231 cells, read-out: Ratio IC50
[9] = system: MDA-MB-231; assay: Antitumor activity against human MDA-MB-231 cells xenografted in BALB/c nu mouse assessed as down regulation of Ki67 expression in tumor tissue at 5 to 15 mg/kg, ip administered thrice per week for 38 days measured 1 week post last dose by H and E staining based immunohistochemical analysis; type: functional, organism-based; settings: dose 5-15 mg/kg, time 45.0 day
How it was run: (§3)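 Tumors and lungs from orthotopic MDA-MB-231/Luc nude mice (ip dosing three times weekly, 38 days) fixed in 4% PFA, paraffin-embedded, sectioned, antigen-retrieved. Lungs H&E-stained for metastatic cells; tumor sections immunostained for Ki67, H3K79me2, E-cadherin, vimentin with HRP detection, hematoxylin counterstain, imaged at 200×.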

[10] = system: MDA-MB-231; assay: Down regulation of VIM mRNA expression in human MDA-MB-231 cells at 50 to 200 nM measured after 24 hrs by RT-PCR analysis; type: functional, cell-based; settings: dose 50-200 nM
[11] = Selectivity ratio of IC50 for human MCF-10A cells to IC50 for human A549 cells; type: toxicity; settings: MCF-10A cells versus A549 cells, read-out: Ratio IC50
[12] = Selectivity ratio of IC50 for human MCF-10A cells to IC50 for human HCT-116 cells; type: toxicity; settings: MCF-10A cells versus HCT-116 cells, read-out: Ratio IC50
[13] = Selectivity ratio of IC50 for human MCF-10A cells to IC50 for human SNU-638 cells
How it was run: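 Cytotoxicity by SRB assay: cells seeded in 96-well plates and treated with compounds; fixed, stained with 0.4% SRB in 1% acetic acid, dye dissolved in 10 mM Tris (pH 10.0), absorbance read at 515 nm. IC50 by non-linear regression, means of at least three experiments; ratio of MCF10A IC50 to cancer-line IC50.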

[14] = system: A549; assay: Cytotoxicity against human A549 cells assessed as reduction in cell viability by SRB assay; type: functional, cell-based; how it was run: as §1
[15] = system: HCT-116; assay: Cytotoxicity against human HCT-116 cells assessed as reduction in cell viability by SRB assay; type: functional, cell-based; how it was run: as §1
[16] = system: MDA-MB-231; assay: Antimetastatic activity against human MDA-MB-231 cells xenografted in BALB/c nu mouse assessed as down regulation of vimentin expression in tumor tissue at 5 to 15 mg/kg, ip administered thrice per week for 38 days measured 1 week post last dose by H and E staining based immunohistochemical analysis; type: functional, organism-based; settings: dose 5-15 mg/kg, time 45.0 day; how it was run: as §3
[17] = biological target: Histone-lysine N-methyltransferase, H3 lysine-79 specific (Homo sapiens) (UniProt Q8TEK3); assay: Inhibition of human N-terminal GST-tagged DOT1L (2 to 416 residues) expressed in Escherichia coli at 200 nM using DOT1L substrate measured after 2 hrs in presence of SAM by ELISA
How it was run: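 Cell-free DOT1L enzyme activity assay using 500 ng DOT1L per well. Compound was incubated 2 h before read-out. EPZ-5676 (100 nM) was the positive control. Mean ± SD (n = 3), representative of three separate experiments.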

[18] = system: MDA-MB-231; assay: Cytotoxicity against human MDA-MB-231 cells assessed as reduction in cell viability by SRB assay; type: functional, cell-based; how it was run: as §1
[19] = biological target: Histone-lysine N-methyltransferase, H3 lysine-79 specific (Homo sapiens) (UniProt Q8TEK3); assay: Inhibition of DOT1L in human MDA-MB-231 cells assessed as down regulation of H3K79me2 expression at 200 nM by Western blot analysis; type: cell-based
How it was run: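 MDA-MB-231 lysates were made in 2× SDS sample buffer with vanadate and fluoride. 5-20 μg protein was run on 8–15% SDS-PAGE and blotted to PVDF. Membranes were blocked in 5% BSA, probed for H3K79me2 with total histone H3, and detected by ECL. Mean ± SD (n = 3), representative of three separate experiments.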

For `O=C(NCC[Se][Se]CCNC(=O)/C(Cc1ccccc1)=N/O)/C(Cc1ccccc1)=N/O`, the IC50 [1] was 50 nM, the Activity [2] was “Active” and the Activity [3] was “Active”. The inhibition [4] was “Active”, the Activity [5] was “Non-Toxic” and the Activity [6] was “Non-Toxic”. The Activity [7] was “Dose-dependent effect”, the selectivity ratio [8] was greater than 100 and the Activity [9] was “Active”. The Activity [10] was “Active”, the selectivity ratio [11] was greater than 100 and the selectivity ratio [12] was greater than 100. For the same compound, the “Ratio IC50” value [13] was greater than 100, the IC50 [14] was 80 nM and the IC50 [15] was 90 nM. The Activity [16] was “Active”, the inhibition [17] was “Active” and the IC50 [18] was 60 nM. The “H3K79me2 downregulation (active/not active)” value [19] was “Active”.
